S100A4 inh HTS: S100A4-myosin IIA interaction inhibition; P26447; S100A4/TAMRA-MyoIIA peptide fluorescence polarization; inhibition, % at 10.7 µM; hit rate 0.14% among 360,000; AID 652163;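 active = mean inhibition of at least 70% across replicates, with every replicate also reaching that level; inconclusive = mean inhibition reaches 70% but some replicates fall short; inactive = mean inhibition below 70%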
Target sequence (P26447 whole entry, looked up): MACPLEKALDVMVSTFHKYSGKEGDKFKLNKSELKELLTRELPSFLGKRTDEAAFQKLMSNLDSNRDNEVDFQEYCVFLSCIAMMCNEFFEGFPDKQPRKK
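Material: human S100A4 monomer with TAMRA-labelled myosin IIA peptide; buffer or medium: HEPES pH 7.2 with CaCl2, KCl, NaCl, DTT, Triton; compound dosing: one concentration per compound; schedule: 5 min incubation before reading; benchmarks: neutral control DMSO, positive control TFP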
rRNA inh HTS: inhibits bacterial ribosomal RNA function over humanized ribosomes. hit rate 1.6% among 350,000. GFP signal change (wild-type ribosome), % (no concentration beside the values). AID 720706. E. coli WT GFP vs humanized-ribosome RFP mutants, fluorescence, 24 h; hits give low values; DMSO median 0, no signal -100;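 active = significant combined selectivity score with lowered wild-type GFP, culture density cut under 30%, mutant RFP and density less affected; inactive = any of these conditions unmet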
DENV2 CPE: DENV2-induced cell death inhibition; DENV2-infected cells, cytopathic effect rescue, plate reader; CPE inhibition, % at 9.99 µM; hit rate 1.7% among 350,000; AID 651640; in the data active = CPE inhibition above about 20%, passing the limit was not always enough; inconclusive = no clear call, values can overlap the other calls; tested in BHK-21 cells;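 note: 0% = median of neutral control wells and 100% = median of positive control wells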
Cneo AK release: Cryptococcus neoformans lysis via adenylate kinase release. lysis activity, % at 15 µM. AID 651654. hit rate 0.2% among 360,000. C. neoformans lysis, adenylate kinase release luminescence, 4 h; normalised: neutral wells 0, clomiphene wells 100;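 active = mean lysis activity across replicates of at least 80%, whatever share of replicates individually reach that level; inactive = mean lysis activity below 80%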
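Assay system: C. neoformans cells. Amount: yeast cell density of 5 × 10^6 cells/mL. Technique: AK luminescence. Buffer or medium: YPD. Times: static 4 h at 37 °C with compound, 1 h detection. Dosing: single-point compound dose. Read-out: lysis from increased AK signal.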
PfHsp90 yeast 2: growth inhibition of yeast expressing Plasmodium Hsp90 | S. cerevisiae expressing PfHsp90, BacTiter-Glo ATP, 48 h; yeast lacking PDR1 and PDR3 efflux regulators | inhibition, % at 9.4 µM | hit rate 0.32% among 310,000 | AID 504621;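 active = every replicate shows inhibition above about 80%, whatever the replicate mean, limit read from the data; inconclusive = mean inhibition reaches the set limit but some replicate falls short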;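 note: 0% = DMSO neutral controls and 100% = 20 µM radicicol positive controls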
AF4-AF9 inh: blocks AF4 peptide binding to human AF9. P42568. inhibition, % at 10 µM. hit rate 0.47% among 350,000. AID 651704. AlphaScreen, biotin-AF4 peptide binding to FLAG-AF9;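 active = every replicate reaching a set inhibition limit, whatever the replicate mean, cut at about 25% in these data; inconclusive = mean inhibition reaches that limit but some replicates miss it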;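 note: 0% = plate neutral control median and 100% = total signal loss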
Target sequence (P42568 whole entry, looked up): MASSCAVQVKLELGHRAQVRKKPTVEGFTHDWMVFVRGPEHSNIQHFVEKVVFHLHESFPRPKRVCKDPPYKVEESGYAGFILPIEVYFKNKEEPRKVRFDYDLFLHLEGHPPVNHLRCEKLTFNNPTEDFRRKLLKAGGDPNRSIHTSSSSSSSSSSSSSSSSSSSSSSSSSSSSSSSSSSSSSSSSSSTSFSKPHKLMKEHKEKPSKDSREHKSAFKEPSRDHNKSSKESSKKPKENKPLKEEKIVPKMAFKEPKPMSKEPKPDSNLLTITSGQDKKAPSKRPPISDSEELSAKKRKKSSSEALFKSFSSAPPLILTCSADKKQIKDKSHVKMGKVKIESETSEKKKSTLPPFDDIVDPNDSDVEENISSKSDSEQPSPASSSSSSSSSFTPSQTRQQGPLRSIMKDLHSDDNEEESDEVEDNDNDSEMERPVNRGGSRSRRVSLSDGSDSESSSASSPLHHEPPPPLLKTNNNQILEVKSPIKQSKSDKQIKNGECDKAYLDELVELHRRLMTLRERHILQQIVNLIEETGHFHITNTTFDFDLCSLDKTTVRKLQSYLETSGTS
Active calls of the source: *; ? = inconclusive; / = no result given. Compounds with a hit are over-represented: about 3.2% of the library has one in this group of screens.

SMILES	S100A4 inh HTS	rRNA inh HTS	DENV2 CPE	Cneo AK release	PfHsp90 yeast 2	AF4-AF9 inh
Cc1ccc(C(=O)NCc2ccncc2)cc1S(=O)(=O)Nc1cccc(C)c1C	1	7	2	0	-18	1
COc1ccc(CN(C)C[C@@H]2OCCCC[C@@H](C)Oc3ccc(NS(=O)(=O)c4ccc(Cl)cc4)cc3C(=O)N([C@H](C)CO)C[C@H]2C)cc1	4	2	70*	53	/	9
Cc1cc(C)n(CC(O)CN(c2ccccc2)S(=O)(=O)c2ccccc2)n1 (configuration not stated)	/	/	/	0	-21	/
COc1ccc(S(=O)(=O)N2CCC(C(=O)N[C@H](C(=O)NCc3ccccc3)C(C)C)CC2)cc1	-2	5	47*	5	/	-2
NC1=NC(=O)C(=Cc2ccccc2)S1	-2	7	30*	/	-16	-1
C[C@@H]1CN([C@@H](C)CO)C(=O)c2cccc(NC(=O)C3CC3)c2O[C@H]1CN(C)S(C)(=O)=O	-3	4	-6	0	/	-1
O=S(=O)(c1ccc(F)cc1)N1CC[C@@H]2[C@@H](CO)Nc3ccc(C#Cc4cccc(F)c4)cc3[C@@H]21	-6	0	24*	/	/	3
Cc1ccccc1CN(C)C[C@H]1OCc2cnnn2CCCC(=O)N([C@@H](C)CO)C[C@H]1C	-1	-2	0	58	/	0
CCOC(=O)c1c(-c2ccccc2)oc2cc(CN(C)C)c(O)c(CN(C)C)c12	-2	0	-11	3	-23	36*
COc1ccccc1NC(=O)N[C@@H]1CC[C@@H](CCn2cc(-c3ccccc3OC)nn2)O[C@@H]1CO	2	-3	2	0	/	3
O=[N+]([O-])c1ccccc1S(=O)c1ccccc1[N+](=O)[O-]	4	7	32*	/	/	-4
O=C(Nc1nnc(-c2ccccn2)o1)c1cccc(Cl)c1	-4	-54*	1	/	-3	-1
O=C(C[C@@H]1CC[C@H](NC(=O)CN2CCOCC2)[C@H](CO)O1)NC1CCCCC1	-2	0	-3	-8	/	-2
CCN(CC)S(=O)(=O)c1ccc(N2CCCC2)c(NC(=O)Cc2cc(OC)c(OC)c(OC)c2)c1	5	4	10	0	-11	3
O=C(C[C@H]1C[C@H]2c3cc(NC(=O)Nc4ccccc4F)ccc3O[C@H]2[C@@H](CO)O1)NCC1CC1	3	3	7	59	/	0
C[C@H](O)[C@@H]1CN2CCc3c([nH]c4c(-c5ccccc5)cccc34)[C@@H]2C[C@@H]1N(C)C(=S)NCCc1ccccc1	-13	-30*	-3	/	/	/
Cc1cc2occ(CC(=O)N(C)CC(=O)Nc3c(C)cccc3C)c2cc1C	-3	-4	4	7	/	-2
Cc1ccc(S(=O)(=O)N2CCN(C(=O)C(O)c3ccccc3)CC2)cc1 (configuration not stated)	-4	/	37*	/	/	/
COc1cccc(S(=O)(=O)N2CC[C@@H]3[C@H](CO)N(C)c4ccc(C#Cc5cccnc5)cc4[C@@H]32)c1	-6	-2	-28	10	/	-2
O=C(Nc1cc(F)cc(F)c1)c1sc(Cl)nc1-c1ccccc1	4	0	68*	-1	-8	-1
Oc1ccc(-c2c(-c3ccsc3)sc3ccccc23)cc1	1	-22	?	1	107*	-2
C[C@H](CO)N1C[C@H](C)[C@@H](CN(C)S(=O)(=O)c2ccccc2)Oc2c(NC(=O)Nc3ccccc3)cccc2C1=O	-1	-1	-11	6	0	-1
CCCNC(=O)N1C[C@H]2[C@@H](c3ccccc31)[C@@H](CO)N2Cc1cc(F)ccc1F	7	-7	-7	1	/	0
Cc1ccc(S(=O)(=O)Nc2ccc3c(c2)C(=O)N([C@H](C)CO)C[C@@H](C)[C@@H](CN(C)C(=O)NC2CCCCC2)OCCCC[C@H](C)O3)cc1	29	0	4	-1	/	-6
C[C@H](O)C#Cc1ccc([C@H]2[C@H]3CN(C(=O)c4ccc(F)cc4)CCCCN3[C@H]2CO)cc1	-1	1	0	-4	/	-4
SMILES	S100A4 inh HTS	rRNA inh HTS	DENV2 CPE	Cneo AK release	PfHsp90 yeast 2	AF4-AF9 inh
C[C@@H]1CN([C@H](C)CO)C(=O)c2cc(NC(=O)Nc3ccc(C(F)(F)F)cc3)ccc2O[C@H]1CN(C)Cc1ccc(-c2ccccc2)cc1	1	4	-10	-3	/	0
C[C@H]1CN([C@@H](C)CO)C(=O)c2cc(NS(=O)(=O)c3ccc(Cl)cc3)ccc2O[C@H]1CN(C)C(=O)NC1CCCCC1	6	-5	-9	-2	/	-1
CC1(C(=O)NCc2ccccc2)CN(S(C)(=O)=O)CC(=O)N1CCc1ccccc1F (configuration not stated)	-2	0	74*	/	/	-1
CC(Sc1ccc(Cl)cc1)C(=O)Nc1ccc2c(c1)OCO2 (configuration not stated)	/	/	/	0	28	/
C[C@H](O)[C@@H]1CN2CCc3c([nH]c4c(-c5ccccc5)cccc34)[C@@H]2C[C@@H]1N(C)C(=O)Nc1ccccc1	-26	-34	16	/	/	/
O=C(Nc1ccc2c(c1)OCCO2)c1ccc(S(=O)(=O)N2CCCCC2)cc1	-5	-32*	/	0	/	/
C[C@H]1CN(C)C(=O)Cc2ccccc2O[C@H]1CN(C)C	/	2	/	/	/	/
Cc1nc(C)c(-c2ccn(S(=O)(=O)c3ccc(Cl)cc3)n2)o1	-11	-19*	0	/	-5	2
CCCSc1ccc([C@@H]2[C@H]3C(=O)N(CC)C(=O)[C@H]3[C@]3(C(=O)OC)CCCCN23)cc1OC	1	/	2	1	-13	0
COc1cccc(-c2ccc3c(c2)[C@@H]2[C@@H](CCN2C(=O)C2CCCC2)[C@H](CO)N3)c1	-2	-35	6	/	/	32*
C[C@H](CO)N1C[C@H](C)[C@@H](CN(C)S(=O)(=O)c2cccs2)Oc2c(NS(=O)(=O)c3ccc(Cl)cc3)cccc2C1=O	3	-5	-2	-1	/	-2
CC(C)CC#Cc1cnc2c(c1)C(=O)N([C@H](C)CO)C[C@H](C)[C@@H](CN(C)Cc1cccc(F)c1)O2	1	-16	-14	88*	/	12
CNC(=O)C[C@@H]1CC[C@@H]2[C@H](COc3ccc(NC(=O)c4cc(C)on4)cc3C(=O)N2C)O1	/	1	/	96*	/	/
C[C@@H]1CN([C@H](C)CO)C(=O)c2cc(N(C)C)ccc2O[C@@H]1CN(C)Cc1ccc(C(F)(F)F)cc1	5	-4	-2	15	/	17
CC1=CC(=O)c2ccccc2C1=O	0	-3	10	-1	5	2
CCC(=O)N1[C@@H]2Cn3c(ccc(C4=CCCCC4)c3=O)[C@H]1[C@@H](C(=O)N[C@H](C)c1ccccc1)[C@@H]2CO	-1	-5	-1	93*	/	2
Cc1ccc2nc(-c3cccc(NS(C)(=O)=O)c3)cc(-c3ccccc3)c2c1	1	-8	14	/	100*	5
CCc1cccc(C)c1NC(=S)NCCc1c(C)[nH]c2ccc(C)cc12	-10	-6	?	11	-25	44*

Screening data from PubChem.
